Screening results as filed in PubChem BioAssay.
TAAR1 antagonist – antagonists of human TAAR1. inhibition, % at 3 µM. 360,000 compounds, 1.5% hits. AID 624466. CHO RD-HGA16 TAAR1, Fluo-8 calcium fluorescence, antagonist;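 active = inhibition above a per-plate cutoff, the mean inhibition of test compounds on that plate plus 3 SD, cut at about 49% in these data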;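 also: 0% = DMSO plus EC80 beta-PEA response and 100% = DMSO alone without agonist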
Target sequence (Q96RJ0 whole entry, looked up): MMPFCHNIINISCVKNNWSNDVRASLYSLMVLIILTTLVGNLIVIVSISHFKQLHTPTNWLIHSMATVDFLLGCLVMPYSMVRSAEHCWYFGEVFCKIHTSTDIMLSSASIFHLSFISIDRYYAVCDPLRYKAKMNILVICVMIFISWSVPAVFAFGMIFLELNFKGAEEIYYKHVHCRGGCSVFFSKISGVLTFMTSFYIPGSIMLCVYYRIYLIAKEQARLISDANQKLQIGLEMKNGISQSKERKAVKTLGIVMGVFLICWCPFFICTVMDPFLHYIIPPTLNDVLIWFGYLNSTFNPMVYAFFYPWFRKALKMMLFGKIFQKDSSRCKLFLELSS
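Assay system: RD-HGA16 CHO cells with stable hTAAR1 and Gα16 / Reagent: EC80 β-phenethylamine stimulus / Doses: 3 µM, single point / Timing: dye loading 75 min at 37 °C, then 30 min room temperature / Measured by: Fluo-8 intracellular calcium dye fluorescence, real-time kinetic reads / Controls: vehicle wells and EC80 agonist wells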
TAAR1 ag – human TAAR1 agonism; CHO RD-HGA16 TAAR1, Fluo-8 calcium fluorescence; vehicle wells 0%, saturating PEA agonist 100%; 360,000 compounds, 0.99% hits; AID 624467; Q96RJ0; activation, % at 3 µM;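 active = activation above the mean activation of all test compounds in the run plus 3 SD, cut at about 38% in these data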
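Assay system – CHO-derived RD-HGA16 cells with stable Gα16 and human TAAR1 · Compound dosing – one-point dosing at 3 µM (nominal) · Incubation – 17-24 h seeding, 75 min 37 °C dye, 30 min RT · Measured by – kinetic Fluo-8 calcium fluorescence · Control set – DMSO vehicle as 0%, PEA at EC100 as 100% · Repeats – single well for each compound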
OXTR agonist – human OXTR agonism; P30559; CHO-OTR cells, Fluo-8 calcium fluorescence; normalized: DMSO 0%, oxytocin 100%; 320,000 compounds, 0.32% hits; AID 2435; activation, % at 3 µM;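 active = activation above the mean of all tested compounds plus 3 SD, cutoff set per screening run, cut at about 20% in these data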;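 also: peak over basal fluorescence ratio from a 100 s FLIPR kinetic read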
Target sequence (P30559 whole entry, looked up): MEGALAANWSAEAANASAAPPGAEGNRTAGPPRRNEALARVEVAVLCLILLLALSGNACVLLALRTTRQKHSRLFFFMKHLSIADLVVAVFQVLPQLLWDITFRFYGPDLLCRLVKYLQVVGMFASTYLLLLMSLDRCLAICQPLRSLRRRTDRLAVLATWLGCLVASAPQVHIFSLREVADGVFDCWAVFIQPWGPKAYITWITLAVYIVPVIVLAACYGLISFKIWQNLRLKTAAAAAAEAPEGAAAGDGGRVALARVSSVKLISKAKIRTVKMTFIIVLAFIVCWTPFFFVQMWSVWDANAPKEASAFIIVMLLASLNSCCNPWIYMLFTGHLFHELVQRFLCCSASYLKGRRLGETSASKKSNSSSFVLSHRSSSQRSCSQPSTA
V1aR counter – activates human V1a receptor in oxytocin agonist counter-screen; AID 2797; CHO-V1R cells, Fluo-8 calcium fluorescence, agonist mode; 0% DMSO, 100% 3 nM vasopressin; activation, % at 3 µM; 320,000 compounds, 0.25% hits; P37288;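 active = activation above the mean activation of all tested compounds plus 3 SD, per screening run, cut at about 20% in these data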;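 also: signal is peak over basal fluorescence ratio across a 100 second FLIPR read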
OXTR potentiator – potentiators of human oxytocin receptor; CHO-OTR cells, Fluo-8 calcium fluorescence, potentiator mode; 0% = oxytocin EC15, 100% = EC100; activation, % at 3 µM; P30559; 320,000 compounds, 0.061% hits;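 active = activation above that plate's cutoff, the mean activation of tested compounds plus 3 SD, cut at about 6.6% in these data, passing the limit was not always enough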;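 also: 100% uses oxytocin at 75 nM as the full agonist control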
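Measured by – Fluo-8 calcium dye fluorescence · Test system – human OTR in CHO cells · Dosing – one concentration, 3.0 µM compound · Controls – EC15 oxytocin alone as 0%, 75 nM oxytocin as 100% · Evaluation – normalized max/min fluorescence ratio, % activation · Timing – 6 min pre-incubation, 100 s read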
TAAR1 ag confirm – confirmation of human TAAR1 agonists | shares compounds with TAAR1 ag | AID 651783 | CHO RD-HGA16 TAAR1, Fluo-8 calcium fluorescence; scaled: DMSO 0%, maximal phenethylamine 100% | 2,400 compounds, 82% hits | activation, % at 3 µM;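 active = activation above a cutoff set at the run's mean compound activation plus 3 SD, cut at about 39% in these data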
Ga16 ag counter – nonselective agonist in parental cells, TAAR1 agonist counter-screen; CHO-Ga16 parental, Fluo-8 calcium fluorescence; normalized to maximal ATP response, DMSO zero; shares compounds with TAAR1 ag; 2,400 compounds, 50% hits; activation, % at 3 µM; AID 651787;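 active = activation above the run cutoff, the mean activation over all tested wells plus 3 SD, cut at about 12% in these data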;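 also: 0% = DMSO wells and 100% = maximal ATP response on the peak over basal ratio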
TAAR1 desensitize – human TAAR1 agonist that also desensitizes the receptor. shares compounds with TAAR1 ag. CHO RD-HGA16 hTAAR1, Fluo-8 calcium, beta-PEA response inhibition. inhibition, % at 3 µM. 2,400 compounds, 46% hits. AID 651951;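 active = inhibition above the run cutoff, the mean inhibition of all test compounds plus 3 SD, cut at about 49% in these data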;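 also: beta-PEA stimulus applied at its EC80; loss of beta-PEA calcium signal after compound pretreatment read as receptor desensitization; 0% = DMSO with beta-PEA at EC80 and 100% = DMSO alone without agonist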
Ga16 nonsel ant – counter-screen for TAAR1 agonists: nonselective Ga16 antagonists. shares compounds with TAAR1 ag. CHO-Ga16 ATP-induced calcium, Fluo-8 fluorescence. inhibition, % at 3 µM. 2,400 compounds, 39% hits. AID 651952;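 active = inhibition above the plate's mean compound inhibition plus 3 SD, computed per plate, cut at about 22% in these data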;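 also: 0% = EC80 ATP with DMSO and 100% = DMSO wells without ATP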
The depositor's hits bear a star. Shown are actives, neighbours in structure and some others; about 2.3% of the full set was active somewhere.

FC(F)(F)c1cc(CCN2CCNC[C@@H]2CC2CCCCC2)cc(C(F)(F)F)c1 was read as TAAR1 antagonist 43, TAAR1 ag 61*, OXTR agonist 10, V1aR counter 12, OXTR potentiator 8, TAAR1 ag confirm 52*, Ga16 ag counter 60*, TAAR1 desensitize 27 and Ga16 nonsel ant 68*.
Screening Cc1cccc(OCc2nc(C#N)c(NCc3ccc4c(c3)OCO4)o2)c1 returned TAAR1 antagonist 37, TAAR1 ag 12, OXTR agonist -1, V1aR counter 0 and OXTR potentiator -10.
COC(=O)C1=C(C)N(Cc2cccc(C(F)(F)F)c2)C(=NCc2ccc3c(c2)OCO3)NC1c1cccc(F)c1 (stereo unspecified) was read as TAAR1 antagonist 58*, TAAR1 ag 65*, TAAR1 ag confirm 58*, Ga16 ag counter 20*, TAAR1 desensitize 68* and Ga16 nonsel ant 43*.
`Cc1nc2nc(C)c(NS(=O)(=O)c3ccc(Cl)s3)c(=O)n2[nH]1` gave TAAR1 antagonist -1, TAAR1 ag 0, OXTR agonist 0, V1aR counter 0 and OXTR potentiator -10.
Screening Cc1ccccc1C(=O)NNC(=S)NC(=O)c1cccs1 returned TAAR1 antagonist 65*, TAAR1 ag 128*, OXTR agonist 36*, V1aR counter 65*, OXTR potentiator -9, TAAR1 ag confirm 67*, Ga16 ag counter 69*, TAAR1 desensitize 29 and Ga16 nonsel ant 30*.
CC(CCc1ccc(O)cc1)N(C)CCc1ccccc1 (stereo unspecified) was read as TAAR1 antagonist 6, TAAR1 ag 49*, OXTR agonist 2, V1aR counter 1, OXTR potentiator -1, TAAR1 ag confirm 61*, Ga16 ag counter 5, TAAR1 desensitize 5 and Ga16 nonsel ant -6.
Cc1cc(CNC(=O)COc2ccccc2)c2ccccc2n1 was read as TAAR1 antagonist -12 and TAAR1 ag 2.
Screening O=C(CSC1=NS(=O)(=O)c2cc(F)ccc2N1)NCCc1ccccc1 returned TAAR1 antagonist 81*, TAAR1 ag 101*, OXTR agonist 2, V1aR counter 1, OXTR potentiator 3, TAAR1 ag confirm 105*, Ga16 ag counter 1, TAAR1 desensitize 94* and Ga16 nonsel ant 6.
Screening O=C(NCC(=O)N(c1ccc(F)cc1)C(C(=O)NCC1CCCO1)c1ccccc1)c1ccco1 (stereo unspecified) returned TAAR1 antagonist 25, TAAR1 ag 9, OXTR agonist 0, V1aR counter 0 and OXTR potentiator -12.
Screening O=C(Nc1nnc(-c2cccs2)o1)c1cccc(C(F)(F)F)c1 returned TAAR1 antagonist 34, TAAR1 ag 90*, OXTR agonist -2, V1aR counter 18, OXTR potentiator -9, TAAR1 ag confirm 45*, Ga16 ag counter 51*, TAAR1 desensitize 19 and Ga16 nonsel ant 25*.
For CCCOc1ccc(C(=O)NNC(=S)NC(=O)c2cccs2)cc1 the results were TAAR1 antagonist 106*, TAAR1 ag 159*, OXTR agonist 79*, V1aR counter 85*, OXTR potentiator -12, TAAR1 ag confirm 154*, Ga16 ag counter 124*, TAAR1 desensitize 106* and Ga16 nonsel ant 91*.
`CCOC(=O)Nc1ccc2c(c1)Cc1cc([N+](=O)[O-])ccc1-2` gave TAAR1 antagonist -3 and TAAR1 ag 0.
Cc1cc(C)c2cc3c(N)c(C(=O)N4CCc5ccccc5C4)sc3nc2c1 was read as TAAR1 antagonist 12, TAAR1 ag 78*, OXTR agonist 2, V1aR counter 2, OXTR potentiator 1, TAAR1 ag confirm 56*, Ga16 ag counter 12*, TAAR1 desensitize 40 and Ga16 nonsel ant 39*.
`CN(C)S(=O)(=O)Oc1cccc(C(=O)Nc2cccc(Cl)c2)c1` gave TAAR1 antagonist 48, TAAR1 ag 17, OXTR agonist 9, V1aR counter 6 and OXTR potentiator -16.
`CCOC(=O)C1CCCN(c2oc(-c3ccc(OC)cc3)nc2C#N)C1` (stereo unspecified) gave TAAR1 antagonist -7, TAAR1 ag 3, OXTR agonist -1, V1aR counter -1 and OXTR potentiator -6.
Screening CCCNC(=O)Cn1sc2nc(C)cc(C)c2c1=O returned TAAR1 antagonist -13, TAAR1 ag 52*, OXTR agonist 3, V1aR counter 3, OXTR potentiator -6, TAAR1 ag confirm 37, Ga16 ag counter 21*, TAAR1 desensitize 24 and Ga16 nonsel ant 18.
Screening CC1CCCC(C)N1C(=O)CNCc1ccc2c(c1)OCO2 (stereo unspecified) returned TAAR1 antagonist 3, TAAR1 ag 71*, OXTR agonist 1, V1aR counter 1, OXTR potentiator -9, TAAR1 ag confirm 23, Ga16 ag counter 5, TAAR1 desensitize -4 and Ga16 nonsel ant -5.
For Cc1ccccc1C(=O)N[C@H](C(=O)N1CCC[C@H]1C(=O)NCCc1ccccc1Cl)C1CCCCC1 the results were TAAR1 antagonist 24 and TAAR1 ag 16.
`Cc1ccc(N2CN(CCC3=CCCCC3)CNC2=S)cc1` gave TAAR1 antagonist -2, TAAR1 ag 49*, OXTR agonist -1, V1aR counter -1, OXTR potentiator -3, TAAR1 ag confirm 56*, Ga16 ag counter 2, TAAR1 desensitize 10 and Ga16 nonsel ant 9.
Screening O=C(NCCc1ccccc1)c1ccc(CS(=O)Cc2ccc(Cl)cc2)o1 (stereo unspecified) returned TAAR1 antagonist -11, TAAR1 ag 35, OXTR agonist -2, V1aR counter 0 and OXTR potentiator -10.
